# SKKanGAS inh: inhibitors of SKKanGAS S. pyogenes growth in kanamycin (SK-promoter or general growth effect); BacTiter-Glo, 6 h; inhibition, % at 7.5 µM; actives 1.3% (n = 300,000); AID 1662;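 active = mean replicate score, as percent of positive control median, at least 50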;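 also: strain carries kanamycin resistance gene driven by streptokinase promoter and grows in 40 µg/ml kanamycin; loss of luminescence reflects streptokinase promoter inhibition or plain growth inhibition; 0% = median of DMSO wells and 100% = positive control at its reference dose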
# Mdm2-MdmX inh: disrupts the human Mdm2-MdmX interaction | O15151+Q00987 | SaOS-2 split-luciferase Mdm2/MdmX complementation, luminescence | inhibition, % at 8 µM | actives 3% (n = 330,000) | AID 485346;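 active = inhibition of at least 50% at 8 µM in the primary screen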
# Target sequence (O15151 whole entry, looked up): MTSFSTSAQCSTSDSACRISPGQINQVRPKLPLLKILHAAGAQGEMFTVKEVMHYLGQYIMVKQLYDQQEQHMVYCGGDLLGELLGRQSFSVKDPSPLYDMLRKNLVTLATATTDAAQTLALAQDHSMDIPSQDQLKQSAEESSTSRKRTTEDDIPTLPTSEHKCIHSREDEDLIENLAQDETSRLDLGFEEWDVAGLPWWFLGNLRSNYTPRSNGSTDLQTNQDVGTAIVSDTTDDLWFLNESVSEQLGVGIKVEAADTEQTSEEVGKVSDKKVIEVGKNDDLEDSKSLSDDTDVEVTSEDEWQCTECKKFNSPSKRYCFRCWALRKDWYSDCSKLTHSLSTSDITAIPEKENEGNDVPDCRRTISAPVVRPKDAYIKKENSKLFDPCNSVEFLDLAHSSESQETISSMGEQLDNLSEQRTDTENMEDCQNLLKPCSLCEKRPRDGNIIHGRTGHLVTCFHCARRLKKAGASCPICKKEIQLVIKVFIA
# Target sequence (Q00987 whole entry, looked up): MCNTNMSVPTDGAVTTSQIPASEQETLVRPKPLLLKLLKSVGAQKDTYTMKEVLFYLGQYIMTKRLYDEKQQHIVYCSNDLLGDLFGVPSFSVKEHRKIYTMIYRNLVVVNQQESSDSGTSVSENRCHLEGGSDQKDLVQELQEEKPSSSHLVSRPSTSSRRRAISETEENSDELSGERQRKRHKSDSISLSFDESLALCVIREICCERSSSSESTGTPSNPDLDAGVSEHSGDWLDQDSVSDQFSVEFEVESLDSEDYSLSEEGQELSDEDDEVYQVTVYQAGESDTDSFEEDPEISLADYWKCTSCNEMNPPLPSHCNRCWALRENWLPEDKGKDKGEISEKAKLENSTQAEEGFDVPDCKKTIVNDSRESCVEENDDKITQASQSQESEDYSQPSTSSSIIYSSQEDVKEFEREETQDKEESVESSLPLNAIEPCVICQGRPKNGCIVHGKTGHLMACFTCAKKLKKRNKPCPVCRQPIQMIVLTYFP
# Beta apoptosis: blocks beta cell apoptosis. INS-1E cytokine-induced death, ATP luminescence, 48 h; percent of positive-control rescue, neutral wells zero. protection from apoptosis, % (concentration not given with the values). actives 0.8% (n = 300,000). AID 435005;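 active = Every replicate reaches about 75%, or at least half do and their mean reaches it too, limit read from the data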;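 also: 0% = cytokine-treated negative control wells and 100% = positive control rescue; higher means more ATP so stronger rescue from cytokine killing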
# Calb FLC: affects C. albicans growth with fluconazole. C. albicans CaCi-2 (fluconazole-resistant clinical isolate) + fluconazole, Alamar Blue growth, 48 h. actives 0.57% (n = 300,000). AID 1979. growth inhibition, % (concentration not given with the values);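 active = growth inhibition above about 58% in most replicates, limit read from the data, passing the limit was not always enough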;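 also: all wells also contain fluconazole at 8 µg/ml as a sub-toxic cotreatment; 0% = median of DMSO wells and 100% = median of geldanamycin control wells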
# CSC inhib: blocks cancer stem cells; cancer stem cell-like cells viability, luminescence; inhibition, % at 7.5 µM; actives 1.1% (n = 300,000); in the data active = inhibition above about 75%; tested in HMLE shEcad cells
# T cruzi inh: T. cruzi replication inhibition. T. cruzi beta-gal in NIH3T3, luminescence, 90 h. inhibition, % (no concentration beside the values). actives 1.4% (n = 300,000). AID 1885;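 active = mean inhibition across valid replicates above about 55%, limit read from the data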;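 also: signal also drops with host cell toxicity which is not excluded here; 0% = plate median of DMSO wells and 100% = zero luminescence signal; higher percent means less beta-gal luminescence so fewer parasites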
#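 Assay system: NIH/3T3 fibroblasts plus reporter T. cruzi. Amount: NIH/3T3 cells, 5,000 per well. Buffer or medium: DMEM, 2% fetal bovine serum. Doses: compound pinned at 50 nL/well, DMSO. Schedule: ≥90 h infection period, 3 h prior cell attachment. Signal: luminescent β-galactosidase signal after 60 min lysis. Read-out: parasite load inhibition, %.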
# Mdm2-MdmX conf: confirmation of human Mdm2/MdmX interaction inhibitors; shares compounds with Mdm2-MdmX inh; Mdm2-MdmX binding, luminescent assay; inhibition, % at 8 µM; actives 55% (n = 10,000); AID 489028; in the data active = inhibition above about 40%
# Full FLuc ctr: inhibits full-length luciferase, flagging false Mdm2/MdmX hits; SaOS-2 full-length luciferase counterscreen, luminescence; actives 77% (n = 6,200); shares compounds with Mdm2-MdmX inh; inhibition, % at 8 µM;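 active = mean inhibition at 8 µM reaching about 37%, which flags the compound as non-specific, limit read from the data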;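 also: p53-null SaOS-2 cells with luciferase driven by a doxycycline-inducible promoter; compound on cells about two nights before reading with doxycycline added after day one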
# * marks the source's active call; other numbers are inactive results; . = not tested or not shown. Most compounds without a hit are left out; they make up all but 5.7% or so of the library.
SMILES,SKKanGAS inh,Mdm2-MdmX inh,Beta apoptosis,Calb FLC,CSC inhib,T cruzi inh,Mdm2-MdmX conf,others
Cc1cccn2c(=O)c3cc(C(=O)NCCc4ccccc4)c(=N)n(Cc4ccco4)c3nc12,7,100*,15,12,12,53,92*,Full FLuc ctr=14
CC(=O)N(C)c1ccc(OCC(O)Cn2c3ccc(Cl)cc3c3cc(Cl)ccc32)cc1 (stereo not drawn),65*,82*,26,10,105*,48,45*,Full FLuc ctr=54*
CC(OC(=O)CC1Sc2ccccc2NC1=O)C(=O)NC1CCCC1 (stereo not drawn),4,7,0,-7,11,-14,.,
COc1ccc(CCNC(=O)c2cc3c(=O)n4cccc(C)c4nc3n(Cc3ccco3)c2=N)cc1OC,5,100*,105*,-4,74,39,96*,Full FLuc ctr=3
N#C/C(=C\c1ccccc1Br)C(=O)NC1CC1,4,7,-2,-3,-5,2,.,
COc1ccc(/C=C/C(=O)Oc2ccc(C)c(C)c2)cc1OC,-1,4,-6,-1,-6,-4,.,
COC(=O)c1c(-c2cccc3ccccc23)csc1NC(=O)Cc1ccc(OC)c(OC)c1,-7,62*,24,-7,37,57*,51*,Full FLuc ctr=48*
NS(=O)(=O)c1ccc(CNC(=O)C(c2ccccc2)c2ccccc2)cc1,-1,16,-2,11,40,-7,.,
Cc1cc(C)n(CC(=O)N/N=C/c2cccs2)n1,-2,10,2,-11,.,14,.,
CN(C)S(=O)(=O)c1ccc(N2CCCC2)c(C(=O)Nc2nc(-c3cc(F)ccc3F)cs2)c1,-8,55*,-1,-3,23,23,47*,Full FLuc ctr=48*
Cc1cccc(OCCOC(=O)c2c(-c3ccccc3)noc2C)c1,-13,55*,32,-7,.,11,38,
O=[N+]([O-])c1ccc(S(=O)(=O)c2cccc(C(F)(F)F)c2)nc1,6,95*,57,0,6,66*,100*,Full FLuc ctr=0
CSCCC(NC(=O)c1ccco1)C(=O)N(C)CC(=O)Nc1ccccc1Br (stereo not drawn),.,13,.,.,.,.,.,
CC(=O)c1ccc(NC(=O)C2CCCN(c3ncnc4c3nc3n4CCCCC3)C2)cc1 (stereo not drawn),5,29,5,-7,.,0,.,
Cc1nn(CC(=O)Nc2cccc(Cl)c2)c(=O)c2cc(-c3ccccc3)nn12,-9,56*,-4,9,-21,33,12,
Nc1nc(CCl)nc(Nc2cccc3ccccc23)n1,-2,97*,-6,5,3,70*,98*,Full FLuc ctr=61*
Cc1ccc(C)c(C(=O)COC(=O)C(C)N2C(=O)C3C4CCC(C4)C3C2=O)c1 (stereo not drawn),-1,8,-1,5,19,0,.,
Cc1ccc(N(C)S(=O)(=O)c2cccc(C(=O)N(C)Cc3cnn(-c4ccccc4)c3)c2)cc1,.,66*,.,.,.,.,47*,Full FLuc ctr=96*
COc1cc(OC)c(C(=O)/C=C/c2ccc(OCc3ccccc3)c(OC)c2)c(OC)c1,7,60*,.,-6,.,28,22,
CC12CC(c3ccccc3O1)N(C(=O)c1ccco1)C(=S)N2c1ccc(F)cc1 (stereo not drawn),-3,51*,-1,26,14,-1,30,
Cc1cc(=S)nc(-c2ccccn2)[nH]1,21,25,11,1,-6,19,.,
O=[N+]([O-])c1ccc(Sc2cccc3cccnc23)c([N+](=O)[O-])c1,.,93*,80*,-10,17,-3,86*,Full FLuc ctr=57*
CCOC(=O)/C=C/c1ccc2c(c1)S(=O)(=O)N(c1cccc(OC)c1)[C@H]2CC(=O)OCC,-2,-24,1,8,-14,27,.,
COc1cccc(NC(=O)CN2C(=O)NC3(CCCc4ccccc43)C2=O)c1 (stereo not drawn),.,11,.,.,.,.,.,
O=C(Nc1ccc(Cl)c([N+](=O)[O-])c1)Nc1nc2ccccc2s1,40,85*,6,2,81*,6,40,Full FLuc ctr=85*
SMILES,SKKanGAS inh,Mdm2-MdmX inh,Beta apoptosis,Calb FLC,CSC inhib,T cruzi inh,Mdm2-MdmX conf,others
O=C(Cc1cc(=O)oc2cc(O)ccc12)NC(Cc1ccc(Cl)cc1)C(=O)O (stereo not drawn),-2,-14,0,5,-10,-16,.,
Cc1cc(C)cc(NC(=S)N=Nc2c(O)n(C)c3ccc(S(=O)(=O)N4CCOCC4)cc23)c1,17,23,29,1,31,25,.,
O=C(CCCOc1ccc(Cl)cc1Cl)N/N=C/c1ccccc1O,33,76*,-4,50,168*,0,82*,Full FLuc ctr=22
Cc1onc(-c2ccccc2Cl)c1C(=O)Nc1cccc2cccnc12,26,64*,7,28,53,10,17,
Cc1ccccc1NC(=O)c1ccc(-c2ccc(Cl)cc2Cl)o1,12,27,1,3,47,7,.,
CCOCc1nnc(NC(=O)c2c(-c3ccccc3)noc2C)s1,-1,13,.,1,.,-9,.,
C=CCn1c(SCC(=O)Nc2sccc2C(N)=O)nc2sc(CC)cc2c1=O,11,59*,7,-6,15,3,38,Full FLuc ctr=74*
CCOc1ccccc1NC(=O)c1nc(S(=O)(=O)Cc2ccccc2)ncc1Cl,59*,97*,.,-4,.,9,97*,Full FLuc ctr=0
Nc1ccccc1C(=O)NCC1(c2ccccc2)CCCC1,5,10,1,5,7,3,.,
Cc1cc(C)nc(N/N=C/C=C/c2ccccc2)n1,-1,-15,-1,-23,-23,-6,.,
COc1cccc(/C=N/Nc2ncnc3c2ncn3Cc2ccccc2)c1O,14,82*,.,-4,-12,34,82*,Full FLuc ctr=63*
COC(=O)C1N[C@@H]([C@@H](NC(=O)COc2ccccc2)C(=O)NCc2ccsc2)SC1(C)C (stereo partly drawn),0,9,-2,-17,-9,-14,.,

# Bioassay records (PubChem)
